What was measured:
Conditions in all cases: stereoisomer not certain
OR10G2 (Homo sapiens) = target: T1, OR10G2 (Homo sapiens) (UniProt Q8NGC3)
T1 sequence (whole entry): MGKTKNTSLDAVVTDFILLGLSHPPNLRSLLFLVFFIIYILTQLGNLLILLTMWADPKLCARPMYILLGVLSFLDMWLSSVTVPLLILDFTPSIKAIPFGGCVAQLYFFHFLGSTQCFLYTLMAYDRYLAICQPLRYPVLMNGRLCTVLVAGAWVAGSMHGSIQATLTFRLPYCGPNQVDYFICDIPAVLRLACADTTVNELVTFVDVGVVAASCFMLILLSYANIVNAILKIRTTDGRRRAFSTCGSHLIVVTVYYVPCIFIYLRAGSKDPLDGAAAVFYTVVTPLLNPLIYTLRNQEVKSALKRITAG
How it was run: (§1)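 Whether a receptor–molecule pair is responsive (active) rests on the original authors' judgment that its measured signal was statistically different from baseline. Pairs without that judgment are non-responsive (inactive). Sources used varied assay methods, commonly transient luciferase assays in mammalian cell lines.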

OR10G3 (Homo sapiens) = target: T2, OR10G3 (Homo sapiens) (UniProt Q8NGC4)
T2 sequence (whole entry): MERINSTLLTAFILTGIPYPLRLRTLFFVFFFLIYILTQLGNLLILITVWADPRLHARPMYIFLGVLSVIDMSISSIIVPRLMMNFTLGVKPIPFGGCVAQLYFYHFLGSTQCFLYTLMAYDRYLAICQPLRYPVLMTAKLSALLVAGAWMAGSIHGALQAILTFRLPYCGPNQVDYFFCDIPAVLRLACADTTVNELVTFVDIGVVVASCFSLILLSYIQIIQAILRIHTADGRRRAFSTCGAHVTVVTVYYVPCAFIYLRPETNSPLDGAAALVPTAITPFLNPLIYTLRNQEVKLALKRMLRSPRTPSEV
How it was run: as §1

OR10G4 (Homo sapiens) = target: T3, OR10G4 (Homo sapiens) (UniProt Q8NGN3)
T3 sequence (whole entry): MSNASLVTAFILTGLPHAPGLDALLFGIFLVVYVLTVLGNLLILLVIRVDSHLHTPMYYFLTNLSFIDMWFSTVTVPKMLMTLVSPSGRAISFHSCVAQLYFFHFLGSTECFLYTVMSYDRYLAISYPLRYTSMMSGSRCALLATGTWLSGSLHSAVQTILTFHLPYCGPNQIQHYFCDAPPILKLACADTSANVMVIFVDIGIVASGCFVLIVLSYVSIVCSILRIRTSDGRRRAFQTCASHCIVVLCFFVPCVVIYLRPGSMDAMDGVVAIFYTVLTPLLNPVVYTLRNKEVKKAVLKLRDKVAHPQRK
How it was run: as §1

OR10G6 (Homo sapiens) = target: T4, OR10G6 (Homo sapiens) (UniProt Q8NH81)
T4 sequence (whole entry): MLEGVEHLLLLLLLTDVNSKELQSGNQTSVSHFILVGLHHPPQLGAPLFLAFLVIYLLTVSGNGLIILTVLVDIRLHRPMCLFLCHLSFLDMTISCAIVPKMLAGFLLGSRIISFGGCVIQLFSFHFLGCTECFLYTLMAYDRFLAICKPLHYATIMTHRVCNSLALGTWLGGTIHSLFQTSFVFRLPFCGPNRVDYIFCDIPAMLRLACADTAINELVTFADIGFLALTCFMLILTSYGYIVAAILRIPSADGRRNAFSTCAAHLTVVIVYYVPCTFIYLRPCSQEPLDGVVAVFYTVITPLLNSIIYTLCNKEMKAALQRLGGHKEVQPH
How it was run: as §1

OR10G7 (Homo sapiens) = target: T5, OR10G7 (Homo sapiens) (UniProt Q8NGN6)
T5 sequence (whole entry): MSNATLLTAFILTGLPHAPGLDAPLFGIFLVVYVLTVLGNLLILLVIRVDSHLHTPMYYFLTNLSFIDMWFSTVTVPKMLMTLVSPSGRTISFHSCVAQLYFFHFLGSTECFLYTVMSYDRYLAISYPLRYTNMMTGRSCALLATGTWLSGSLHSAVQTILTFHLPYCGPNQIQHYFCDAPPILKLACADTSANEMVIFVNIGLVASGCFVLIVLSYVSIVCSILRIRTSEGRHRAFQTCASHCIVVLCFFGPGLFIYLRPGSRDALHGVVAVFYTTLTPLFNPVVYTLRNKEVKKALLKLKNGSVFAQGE
How it was run: as §1

OR10G8 (Homo sapiens) = target: T6, OR10G8 (Homo sapiens) (UniProt Q8NGN5)
T6 sequence (whole entry): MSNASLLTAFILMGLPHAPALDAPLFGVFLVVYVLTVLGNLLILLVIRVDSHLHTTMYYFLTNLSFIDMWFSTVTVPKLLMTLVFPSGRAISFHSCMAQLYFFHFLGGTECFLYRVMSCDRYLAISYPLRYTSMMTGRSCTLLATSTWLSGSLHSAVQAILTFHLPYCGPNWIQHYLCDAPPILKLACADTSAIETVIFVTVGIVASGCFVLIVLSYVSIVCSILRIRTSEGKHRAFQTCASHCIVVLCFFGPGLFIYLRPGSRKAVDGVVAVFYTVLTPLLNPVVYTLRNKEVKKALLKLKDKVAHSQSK
How it was run: as §1

OR10G9 (Homo sapiens) = target: T7, OR10G9 (Homo sapiens) (UniProt Q8NGN4)
T7 sequence (whole entry): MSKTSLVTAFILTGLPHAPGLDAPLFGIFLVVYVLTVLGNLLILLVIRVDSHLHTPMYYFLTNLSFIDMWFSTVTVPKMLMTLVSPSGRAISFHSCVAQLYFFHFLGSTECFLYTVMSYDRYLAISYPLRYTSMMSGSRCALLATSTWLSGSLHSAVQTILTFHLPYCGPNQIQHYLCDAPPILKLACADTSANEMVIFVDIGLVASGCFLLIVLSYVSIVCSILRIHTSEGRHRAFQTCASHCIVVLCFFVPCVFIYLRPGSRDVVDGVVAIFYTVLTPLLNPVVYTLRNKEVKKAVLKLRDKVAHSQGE
How it was run: as §1

OR10H1 (Homo sapiens) = target: T8, OR10H1 (Homo sapiens) (UniProt Q9Y4A9)
T8 sequence (whole entry): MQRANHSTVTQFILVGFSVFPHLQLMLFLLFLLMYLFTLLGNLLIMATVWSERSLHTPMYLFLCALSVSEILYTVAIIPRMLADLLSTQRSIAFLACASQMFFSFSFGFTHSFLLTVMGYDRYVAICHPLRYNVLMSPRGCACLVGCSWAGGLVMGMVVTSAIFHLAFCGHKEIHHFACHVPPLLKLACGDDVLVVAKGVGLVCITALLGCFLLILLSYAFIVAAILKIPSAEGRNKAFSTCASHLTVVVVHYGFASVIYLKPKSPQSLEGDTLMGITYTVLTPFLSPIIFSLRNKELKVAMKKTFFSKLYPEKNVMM
How it was run: as §1

OR10H2 (Homo sapiens) = target: T9, OR10H2 (Homo sapiens) (UniProt O60403)
T9 sequence (whole entry): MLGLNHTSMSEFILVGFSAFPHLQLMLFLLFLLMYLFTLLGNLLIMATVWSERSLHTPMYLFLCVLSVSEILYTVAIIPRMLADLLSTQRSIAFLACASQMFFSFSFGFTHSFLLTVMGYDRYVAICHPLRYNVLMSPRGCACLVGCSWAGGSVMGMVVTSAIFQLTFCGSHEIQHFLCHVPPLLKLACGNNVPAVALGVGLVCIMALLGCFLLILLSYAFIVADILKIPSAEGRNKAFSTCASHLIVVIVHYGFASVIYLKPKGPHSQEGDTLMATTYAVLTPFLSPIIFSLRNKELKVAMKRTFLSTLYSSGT
How it was run: as §1

OR10H3 (Homo sapiens) = target: T10, OR10H3 (Homo sapiens) (UniProt O60404)
T10 sequence (whole entry): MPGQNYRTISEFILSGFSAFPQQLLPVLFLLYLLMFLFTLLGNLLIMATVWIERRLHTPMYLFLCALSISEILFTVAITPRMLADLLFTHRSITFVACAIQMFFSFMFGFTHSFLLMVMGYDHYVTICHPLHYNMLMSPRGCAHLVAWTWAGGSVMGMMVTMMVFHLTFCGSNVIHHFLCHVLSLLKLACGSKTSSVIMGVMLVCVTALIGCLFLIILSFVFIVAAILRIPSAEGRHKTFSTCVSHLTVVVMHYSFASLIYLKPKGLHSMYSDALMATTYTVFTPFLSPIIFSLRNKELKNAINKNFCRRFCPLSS
How it was run: as §1

OR10H4 (Homo sapiens) = target: T11, OR10H4 (Homo sapiens) (UniProt Q8NGA5)
T11 sequence (whole entry): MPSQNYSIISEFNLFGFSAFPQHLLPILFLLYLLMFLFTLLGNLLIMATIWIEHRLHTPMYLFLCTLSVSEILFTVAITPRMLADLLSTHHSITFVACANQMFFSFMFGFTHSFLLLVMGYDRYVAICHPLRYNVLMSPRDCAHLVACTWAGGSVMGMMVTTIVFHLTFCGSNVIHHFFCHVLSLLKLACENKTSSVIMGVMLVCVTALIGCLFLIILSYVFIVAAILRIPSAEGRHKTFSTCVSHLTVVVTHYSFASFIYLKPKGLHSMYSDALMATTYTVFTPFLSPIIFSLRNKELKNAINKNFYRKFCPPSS
How it was run: as §1

OR10H5 (Homo sapiens) = target: T12, OR10H5 (Homo sapiens) (UniProt Q8NGA6)
T12 sequence (whole entry): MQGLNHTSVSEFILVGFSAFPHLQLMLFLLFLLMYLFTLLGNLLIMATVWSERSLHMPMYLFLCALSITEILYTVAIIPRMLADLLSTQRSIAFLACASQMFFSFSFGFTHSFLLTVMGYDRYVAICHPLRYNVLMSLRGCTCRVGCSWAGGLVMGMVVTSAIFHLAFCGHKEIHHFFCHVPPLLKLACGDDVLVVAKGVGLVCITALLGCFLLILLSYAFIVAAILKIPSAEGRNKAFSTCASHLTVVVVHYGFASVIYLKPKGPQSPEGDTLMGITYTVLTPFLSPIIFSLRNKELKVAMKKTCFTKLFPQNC
How it was run: as §1

OR10J1 (Homo sapiens) = target: T13, OR10J1 (Homo sapiens) (UniProt P30954)
T13 sequence (whole entry): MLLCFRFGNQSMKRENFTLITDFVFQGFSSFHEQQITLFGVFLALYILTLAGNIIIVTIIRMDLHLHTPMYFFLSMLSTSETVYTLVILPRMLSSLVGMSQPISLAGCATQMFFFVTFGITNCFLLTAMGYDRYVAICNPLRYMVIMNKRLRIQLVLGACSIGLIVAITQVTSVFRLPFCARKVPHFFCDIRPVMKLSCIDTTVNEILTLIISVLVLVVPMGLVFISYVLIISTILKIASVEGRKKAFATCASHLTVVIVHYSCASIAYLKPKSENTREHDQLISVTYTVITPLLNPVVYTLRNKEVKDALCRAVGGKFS
How it was run: as §1

OR10J3 (Homo sapiens) = target: T14, OR10J3 (Homo sapiens) (UniProt Q5JRS4)
T14 sequence (whole entry): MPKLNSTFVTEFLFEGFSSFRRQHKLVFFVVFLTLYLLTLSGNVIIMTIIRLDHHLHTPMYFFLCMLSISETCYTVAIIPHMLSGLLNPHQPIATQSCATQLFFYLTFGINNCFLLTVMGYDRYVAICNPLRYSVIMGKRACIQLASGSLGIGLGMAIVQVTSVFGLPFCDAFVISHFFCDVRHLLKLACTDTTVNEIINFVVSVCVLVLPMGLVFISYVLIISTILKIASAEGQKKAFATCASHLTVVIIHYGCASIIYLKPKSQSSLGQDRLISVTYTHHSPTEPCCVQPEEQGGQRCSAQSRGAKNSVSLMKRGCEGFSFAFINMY
How it was run: as §1

OR10J5 (Homo sapiens) = target: T15, OR10J5 (Homo sapiens) (UniProt Q8NHC4)
T15 sequence (whole entry): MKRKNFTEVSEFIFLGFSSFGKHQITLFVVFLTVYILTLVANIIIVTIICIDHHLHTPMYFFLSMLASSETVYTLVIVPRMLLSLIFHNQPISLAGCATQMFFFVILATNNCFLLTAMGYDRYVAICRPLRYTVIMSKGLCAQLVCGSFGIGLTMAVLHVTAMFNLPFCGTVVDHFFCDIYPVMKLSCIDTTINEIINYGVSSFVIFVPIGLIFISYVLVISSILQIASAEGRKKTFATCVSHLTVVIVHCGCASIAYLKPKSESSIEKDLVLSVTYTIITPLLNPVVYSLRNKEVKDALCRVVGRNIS
How it was run: as §1

OR10K1 (Homo sapiens) = target: T16, OR10K1 (Homo sapiens) (UniProt Q8NGX5)
T16 sequence (whole entry): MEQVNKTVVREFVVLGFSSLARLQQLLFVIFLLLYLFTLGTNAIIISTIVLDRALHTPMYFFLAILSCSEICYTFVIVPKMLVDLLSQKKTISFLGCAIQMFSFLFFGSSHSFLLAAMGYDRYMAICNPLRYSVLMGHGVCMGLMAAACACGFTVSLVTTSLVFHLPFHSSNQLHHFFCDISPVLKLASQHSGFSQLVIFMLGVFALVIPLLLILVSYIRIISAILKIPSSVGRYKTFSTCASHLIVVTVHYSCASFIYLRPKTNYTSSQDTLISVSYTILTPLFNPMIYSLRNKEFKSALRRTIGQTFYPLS
How it was run: as §1

OR10P1 (Homo sapiens) = target: T17, OR10P1 (Homo sapiens) (UniProt Q8NGE3)
T17 sequence (whole entry): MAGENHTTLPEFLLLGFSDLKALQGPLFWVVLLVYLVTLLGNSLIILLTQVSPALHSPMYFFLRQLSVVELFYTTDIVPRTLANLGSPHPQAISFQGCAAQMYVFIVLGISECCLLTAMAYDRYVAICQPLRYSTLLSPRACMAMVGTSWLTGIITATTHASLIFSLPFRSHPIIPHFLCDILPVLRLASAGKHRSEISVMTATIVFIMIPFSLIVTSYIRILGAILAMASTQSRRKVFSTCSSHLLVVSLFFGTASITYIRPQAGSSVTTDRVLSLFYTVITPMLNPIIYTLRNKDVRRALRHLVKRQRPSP
How it was run: as §1

OR10Q1 (Homo sapiens) = target: T18, OR10Q1 (Homo sapiens) (UniProt Q8NGQ4)
T18 sequence (whole entry): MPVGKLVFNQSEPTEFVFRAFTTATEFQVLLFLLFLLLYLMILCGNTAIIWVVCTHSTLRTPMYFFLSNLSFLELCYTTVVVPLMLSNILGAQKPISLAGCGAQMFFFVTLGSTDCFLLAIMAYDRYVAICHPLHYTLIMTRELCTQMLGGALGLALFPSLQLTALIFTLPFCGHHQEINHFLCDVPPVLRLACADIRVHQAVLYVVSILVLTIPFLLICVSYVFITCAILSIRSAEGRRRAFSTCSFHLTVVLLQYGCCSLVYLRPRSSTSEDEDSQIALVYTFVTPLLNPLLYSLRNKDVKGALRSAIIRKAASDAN
How it was run: as §1

Measured: odorant receptor agonist call;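 note: active if original authors judged signal statistically different from baseline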

Cc1cnc(C)c(C)n1
inactive: all assays above

CCCCCCC(=O)[O-].[H+]
inactive: OR10J5 (Homo sapiens)

CCCCCCCC(=O)[O-].[H+]
inactive: OR10J5 (Homo sapiens)

CCC1OC(=O)C(O)=C1C (stereo not drawn)
inactive: all assays above
